Hits are enriched below; roughly 2.7% of the tested compounds scored in any of these assays.
Measles CPE – protection of cells from measles virus | Measles virus-infected cells, CPE protection, absorbance | protection (pct of control), % at 4 µM | 140,000 compounds, 1.5% hits; in the data active = protection mostly above about 24%, no sharp cut-off; inactive = mostly below about 26%
ABCG2 inh – human ABCG2 inhibition, ABCB1 as counter-screen. Q9UNQ0. IgMXP3 cells, JC-1 efflux, flow cytometry. 190,000 compounds, 0.1% hits. inhibition, % at 6.6 µM. AID 1325;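 active = inhibition above 80%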
Target sequence (Q9UNQ0 whole entry, looked up): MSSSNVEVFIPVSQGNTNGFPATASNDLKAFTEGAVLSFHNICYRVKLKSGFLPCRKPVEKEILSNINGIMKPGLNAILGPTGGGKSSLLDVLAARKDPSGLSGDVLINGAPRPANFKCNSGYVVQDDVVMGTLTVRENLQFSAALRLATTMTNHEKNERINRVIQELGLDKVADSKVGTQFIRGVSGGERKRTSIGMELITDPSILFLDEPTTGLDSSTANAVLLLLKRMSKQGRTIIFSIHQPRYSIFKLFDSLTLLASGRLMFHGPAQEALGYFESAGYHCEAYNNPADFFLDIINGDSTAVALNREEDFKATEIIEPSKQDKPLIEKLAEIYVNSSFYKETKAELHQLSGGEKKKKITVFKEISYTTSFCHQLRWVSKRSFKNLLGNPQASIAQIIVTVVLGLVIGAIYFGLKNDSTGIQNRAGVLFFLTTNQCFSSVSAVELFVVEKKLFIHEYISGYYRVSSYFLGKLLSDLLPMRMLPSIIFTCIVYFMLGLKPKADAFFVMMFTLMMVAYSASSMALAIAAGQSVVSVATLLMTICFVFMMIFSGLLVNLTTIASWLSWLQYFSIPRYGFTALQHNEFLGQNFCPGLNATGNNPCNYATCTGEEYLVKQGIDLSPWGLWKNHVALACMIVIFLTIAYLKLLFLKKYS
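Test system: IgMXP3 cells (ABCG2) mixed with DDAO far-red-labelled CCRF-Adr cells (ABCB1). Reagent: JC-1 transporter substrate. Compound dosing: single test compound dose, 6.6 µM final. Times: 10 min compound exposure, 25 °C. Detection: flow cytometry of retained JC-1 fluorescence. Read-out basis: efflux inhibition in percent versus controls. Controls: nicardipine and DMSO wells.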
FLuc inhib CS – counter-screen for luciferase assay inhibitors: firefly luciferase inhibition; P08659; ATPLite firefly luciferase biochemical luminescence, 10 min; inhibition, % at 10 µM; 200,000 compounds, 1.5% hits;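 active = inhibition above about 50% when tested at 10 µM, limit read from the data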
Redox H2O2 prof – compounds producing H2O2 with reducing agent – biochemical, NIH compound library profiling, artefact control for MLSCN library redox annotation, primary screen; DTT-dependent redox cycling H2O2, phenol red/HRP absorbance; 100% = 100 µM peroxide control, 0% = buffer; activation, % at 10 µM; 200,000 compounds, 0.03% hits;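 active = activation of at least 50% relative to the plate's high and low controls in the primary single-dose screen; inactive = activation below 50%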;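 also: compound incubated with DTT at 0.8 mM final as the reducing agent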
FLuc act counter – firefly luciferase counter-screen for stimulation assays. activation factor at 10 µM. P08659. 200,000 tested, under 10 active. ATPlite luciferase biochemical, luminescence, 10 min; 0 = ATP-free wells, 1 = DMSO control;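 active = luciferase activation factor, scaled between plate controls, of at least 2 with compound at 10 µM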
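Material: Luciferase/luciferin reagent mix; Doses: test compounds dosed from 2 mM stocks in 100% DMSO; Schedule: 10 min incubation after luciferase reagent addition, room temperature; Measured by: luminescence from luciferase reaction; Read-out: luminescence gain marking luciferase activators.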
ABCB1 block – human ABCB1 inhibition, ABCG2 as counter-screen | P08183 | CCRF-Adr cells, JC-1 efflux, flow cytometry | 190,000 compounds, 0.067% hits | AID 1326 | inhibition, % at 6.6 µM; in the data active = inhibition above about 40%;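 also: higher value means more JC-1 retained so stronger ABCB1 efflux block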
Hits are given with their value; n = inactive; x = no result shown.

SMILES | Measles CPE | ABCG2 inh | FLuc inhib CS | Redox H2O2 prof | FLuc act counter | ABCB1 block
Cc1ccc(C(=O)COC(=O)CCCC(=O)Nc2cc(C(F)(F)F)ccc2Cl)cc1C | n | n | 54 | n | n | n
CC(C)c1ccc(C(=O)NC2=NCCS2)cc1 | n | n | 83.5 | n | n | n
Nc1ccc(-c2cnc(-c3ccc(N)cc3)nc2)cc1 | 69 | n | 74 | n | n | n
O=C(Nc1ccc2c(c1)OCO2)c1ccc(Cl)s1 | 54.4 | n | 60.9 | n | n | n
O=C(/C=C/c1ccccc1Cl)Nc1cccc(O)c1 | x | n | 84 | n | n | n
COc1ccc(NC(=O)c2c3c(nc4ccccc24)CCC3)cc1S(=O)(=O)N1CCOCC1 | n | n | n | n | n | n
O=C1C(C=Nc2ccc(F)cc2)=C(O)c2ccccc21 | x | n | 77.0 | n | n | n
O=c1[nH]c(NC2CCCCC2)c([N+](=O)[O-])c(=O)[nH]1 | 28 | n | n | n | n | n
Cc1cc(N/C=C\c2nnnn2-c2ccc(F)cc2)no1 | 33.6 | n | n | n | n | n
O=C(Nc1ccc2c(c1)OCO2)c1ccc2c(c1)OCO2 | n | n | 83.2 | n | n | n
C/C(=N/NC(=O)c1cnccn1)c1cccs1 | n | n | n | n | n | n
CC1CC2=C(C(=O)O1)C(c1ccc(Cl)cc1)Nc1ccccc1N2 (configuration not stated) | n | n | n | n | n | n
CC(NS(=O)(=O)c1ccc(Br)cc1)C(c1cccs1)N1CCN(C)CC1 (configuration not stated) | 27 | n | n | n | n | n
CCOc1ccc(NC(=O)c2nn(C)cc2Br)cc1 | n | n | 70.3 | n | n | n
CCOC(=O)c1cnc(-n2nc(C)cc2C)nc1N(CC)CC | n | n | n | n | n | n
O=[N+]([O-])c1ccc(O)c(/C=N/NC2=NS(=O)(=O)c3ccccc32)c1 | x | n | 68.8 | n | n | n
Cc1ccnc(NC(=O)CCC2COc3ccccc3O2)c1 (configuration not stated) | 41.3 | n | n | n | n | n
COc1ccc(C(=O)OCc2nc(N)nc(Nc3ccccc3C)n2)cc1OC | x | n | n | n | n | n
O=C(/C=C/c1ccccc1Cl)Nc1ccc2c(c1)C(=O)NC2=O | x | n | n | n | n | n
O=C(Nc1ccc(F)cc1)c1nsc(Cl)c1Cl | n | n | n | n | n | n
N#Cc1ccc(C(=O)NCC(c2ccco2)N2CCCCC2)cc1 (configuration not stated) | 46 | n | n | n | n | n
COc1ccc(C(=O)Nc2ccccc2C(=O)O)cc1Cl | n | n | 76 | n | n | n
COC(=O)c1cc(Br)c(=O)n(Cc2ccncc2)c1 | n | n | n | n | n | n
CC(Cc1cccs1)NC(=S)Nc1ccc(Cl)cc1 (configuration not stated) | n | n | n | n | n | n
COc1cccc(C2=NOC(C(=O)NCc3ccccc3)C2)c1 (configuration not stated) | 23.5 | n | n | n | n | n
SMILES | Measles CPE | ABCG2 inh | FLuc inhib CS | Redox H2O2 prof | FLuc act counter | ABCB1 block
CC(C)Oc1ccc(C(=O)NC2=NCCS2)cc1 | x | n | 74.9 | n | n | n
COC(=O)c1c(C)[nH]c(C(=O)/C=C/c2cccc(Cl)c2)c1C | n | n | n | n | n | n
CCOc1cc(Br)c(Br)c(C=Nc2ccc(NC(C)=O)cc2)c1O | n | n | n | n | n | n
CCOc1ccccc1N(CC(=O)NCc1ccccc1)C(=O)CCC(=O)Nc1cc(C)ccn1 | x | n | n | n | n | n
Clc1ccc(-c2cn3nc4c(nc3n2)CCCC4)cc1 | n | n | 59.0 | n | n | n
Cc1ccc(/C=C/c2nnc(-c3cccs3)o2)cc1 | n | n | 51 | n | n | n
c1cc2c(cnc3cscc32)s1 | 33.8 | n | n | n | n | n
Cc1ccc(-n2c(CNc3ccc(F)cc3)nnc2SCC(N)=O)cc1 | n | n | n | n | n | n
CCC(C)(C)NC(=O)C(c1cccc(OC)c1OC)N(CCC(C)C)C(=O)CCC(=O)Nc1cc(C)on1 (configuration not stated) | x | n | n | n | n | n
O=C(CCc1ccccc1)c1ccc2c(c1)OCCCO2 | n | n | n | n | n | n
Cc1cccc(NC(=O)c2ccc([N+](=O)[O-])s2)c1C | n | n | n | n | n | n
COc1ccccc1NC(=S)NC1CCCCCC1 | n | n | n | n | n | n
CC(C)(C)C(=O)Nc1nc2c(c(=O)[nH]1)CCCC2 | x | n | n | n | n | n
CNC(=O)c1nn(-c2ccc(C)cc2)ccc1=O | 43.0 | n | n | n | n | n
CCC(C(=O)NC(C)(C)C)N(C(=O)c1ccc(Cl)nc1)C1CCCC1 (configuration not stated) | x | n | n | n | n | n
CC(C)NC(=O)/C(=C/c1cn(-c2ccccc2)nc1-c1cccc([N+](=O)[O-])c1)NC(=O)c1ccccc1 | n | n | n | n | n | n
CCc1c(C)[nH]c2nc3ccccc3n2c1=O | n | n | n | n | n | n
CC(=O)Oc1ccc(-c2nc(-c3cccnc3)no2)cc1 | n | n | 59.8 | n | n | n
COc1cc(/C(C)=N\NC(N)=S)cc(OC)c1OC | 34.8 | n | n | n | n | n
CCn1ncc(Br)c1C(=O)Nc1ccn(C23CC4CC(CC(C4)C2)C3)n1 | 41 | n | n | n | n | n
CCOC(=O)c1c(C)c(C(=O)Nc2ccc3c(c2)OCO3)c(C)n1C | n | n | n | n | n | n
CCOC(=O)CCCNC(=O)COC(=O)CCC(=O)c1ccc(F)cc1 | n | n | n | n | n | n
Cc1ccc2oc(-c3cccc(N)c3)nc2c1 | x | n | 87.5 | n | n | n
NS(=O)(=O)c1ccc(CCNC(=O)CSc2nc3ccccc3c(=O)n2CCC(=O)N2CCCCC2)cc1 | x | n | 53.3 | n | n | n
O=C(Nc1ccc2c(c1)OCCO2)c1ccco1 | n | n | 50 | n | n | n
COc1cc(/C=N/NC(=O)c2ccc(COc3ccccc3Cl)o2)cc(Br)c1O | n | n | n | n | n | n
O=C1C2C3C=CC(C3)C2C(=O)N1Cc1ccc(CN2C(=O)C3C4C=CC(C4)C3C2=O)cc1 (configuration not stated) | 37.7 | n | n | n | n | n
Cc1cc(NC(=O)c2cc(-c3ccccc3)on2)no1 | n | n | n | n | n | n
CCCCc1c(O)nc(SCC(=O)Nc2ccc3c(c2)CCC3)[nH]c1=O | 49.0 | n | n | n | n | n
CCN1C=CC2=C(C#N)C(N)C(C#N)(C#N)C(c3ccccc3C(F)(F)F)C2C1 (configuration not stated) | n | n | n | n | n | n

Assay outcomes deposited in PubChem by several laboratories.
